Some results are limits rather than exact numbers.

The test system of one experiment is Leishmania infantum. As to the kind of experiment: Percentage of activity against Leishmania infantum at 1.56 uM.
Details: not given
In kind it is functional. In short, it runs like this: (§1)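 Starch-stimulated mouse peritoneal macrophages, 30 000/well, infected after 24 h with spleen-derived L. infantum amastigotes (10:1) together with 2-fold drug dilutions (12.5–1.56 µM). Incubated 7 days at 37 °C, 5% CO2. Wright-stained slides scored microscopically as % reduction of total parasite load or of infected macrophages. Uninfected treated cultures judged microscopically for macrophage toxicity.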
As to `COc1ccc2nc3cc(Cl)ccc3c(NCCCN(CCCNc3c4ccc(Cl)cc4nc4ccc(OC)cc34)C(=O)CNC(=O)C(C)NC(=O)OC(C)(C)C)c2c1` (configuration not stated), the “Antileishmanial activity (% reduction of parasite load)” value stood at 0%.
As for `COc1ccc2nc3cc(Cl)ccc3c(NCCCN(CCCNc3c4ccc(Cl)cc4nc4ccc(OC)cc34)C(=O)C(N)CN)c2c1` (configuration not stated), the “Antileishmanial activity (% reduction of parasite load)” value stood at 0%.

The next experiment concerns MRC5. As to the kind of experiment: Cytotoxicity on MRC-5 cells at 3.13 uM. Particulars: Homo sapiens. It counts as functional. In short, it runs like this: (§2)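 MRC-5 human diploid embryonic lung cells seeded at 5 000/well, washed after 24 h, then given 2-fold drug dilutions (25, 12.5, 6.25, 3.13 µM) in RPMI + 5% FCS, final DMSO below 0.5%. Incubated 7 days at 37 °C, 5% CO2. MTT colorimetric read-out, scored as % reduction of absorbance at 540 nm versus untreated controls.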
Turning to `COc1ccc2nc3cc(Cl)ccc3c(NCCCN(CCCNc3c4ccc(Cl)cc4nc4ccc(OC)cc34)C(=O)CNC(=O)C(C)NC(=O)OC(C)(C)C)c2c1` (configuration not stated), the cytotoxicity at 3.13 µM is 31%.
For `COc1ccc2nc3cc(Cl)ccc3c(NCCCN(CCCNc3c4ccc(Cl)cc4nc4ccc(OC)cc34)C(=O)C(N)CN)c2c1` (configuration not stated), the cytotoxicity at 3.13 µM amounted to 0%.

The test system of another experiment is Trypanosoma cruzi. As to the kind of experiment: Percentage of activity against Trypanosoma cruzi at 3.13 uM.
Details: not given
In kind it is functional. Summed up: (§3)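 Mouse peritoneal macrophages, 30 000/well, infected after 24 h with about 100 000 T. cruzi trypomastigotes per well plus 2-fold drug dilutions (12.5–1.56 µM). Incubated 4 days at 37 °C, 5% CO2. Methanol-fixed, Giemsa-stained and scored microscopically as % reduction of total parasite load (free trypomastigotes plus intracellular amastigotes) versus untreated controls.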
In the case of `COc1ccc2nc3cc(Cl)ccc3c(NCCCN(CCCNc3c4ccc(Cl)cc4nc4ccc(OC)cc34)C(=O)CNC(=O)C(C)NC(=O)OC(C)(C)C)c2c1` (configuration not stated), the “Reduction of T. cruzi parasite load” value stood at 0%.
Same read-out and setting: the value for `COc1ccc2nc3cc(Cl)ccc3c(NCCCN(CCCNc3c4ccc(Cl)cc4nc4ccc(OC)cc34)C(=O)C(N)CN)c2c1` (configuration not stated) was 40%.

A further experiment deals with Leishmania infantum. As to the kind of experiment: Percentage of activity against Leishmania infantum at 6.25 uM; Toxic upon mouse primary peritoneal macrophages. In kind it is functional, organism-based.
Details: not given
In short, it runs like this: as §1
As for `COc1ccc2nc3cc(Cl)ccc3c(NCCCN(CCCNc3c4ccc(Cl)cc4nc4ccc(OC)cc34)C(=O)CNC(=O)C(C)NC(=O)OC(C)(C)C)c2c1` (configuration not stated), the Cytotoxicity entry was “Toxic”.
As for `COc1ccc2nc3cc(Cl)ccc3c(NCCCN(CCCNc3c4ccc(Cl)cc4nc4ccc(OC)cc34)C(=O)C(N)CN)c2c1` (configuration not stated), the Cytotoxicity entry is “Toxic”.

For the next experiment, the system named is Leishmania infantum. The experiment can be described thus: Percentage of activity against Leishmania infantum at 3.13 uM. In kind it is functional.
Details: not given
In short, it runs like this: as §1
Turning to `COc1ccc2nc3cc(Cl)ccc3c(NCCCN(CCCNc3c4ccc(Cl)cc4nc4ccc(OC)cc34)C(=O)CNC(=O)C(C)NC(=O)OC(C)(C)C)c2c1` (configuration not stated), the “Percent antileishmanial activity (reduction of parasite load)” value amounted to 0%.
The same measure, in the same setting: the value for `COc1ccc2nc3cc(Cl)ccc3c(NCCCN(CCCNc3c4ccc(Cl)cc4nc4ccc(OC)cc34)C(=O)C(N)CN)c2c1` (configuration not stated) was 0%.

The next experiment concerns Trypanosoma brucei. The experiment can be described thus: Percentage of activity against Trypanosoma brucei at 3.13 uM. In kind it is functional.
Details: not given
In short, it runs like this: (§4)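 Bloodstream-form T. brucei in HMI-9 medium, 10 000 parasites/well, exposed to 12.5, 6.25, 3.13 and 1.56 µM drug for 4 days. Read-out is % inhibition of parasite multiplication. Macrophage toxicity judged on mouse primary peritoneal macrophages.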
In the case of `COc1ccc2nc3cc(Cl)ccc3c(NCCCN(CCCNc3c4ccc(Cl)cc4nc4ccc(OC)cc34)C(=O)CNC(=O)C(C)NC(=O)OC(C)(C)C)c2c1` (configuration not stated), the Parasite growth inhibition was 100%.
For `COc1ccc2nc3cc(Cl)ccc3c(NCCCN(CCCNc3c4ccc(Cl)cc4nc4ccc(OC)cc34)C(=O)C(N)CN)c2c1` (configuration not stated), the Parasite growth inhibition stood at 100%.

The subject of the next experiment is Trypanosoma cruzi. The experiment can be described thus: In Vitro evaluation for the percentage of activity towards Trypanosoma cruzi at 6.25 uM Concentration; Toxic upon mouse primary peritoneal macrophages. In kind it is functional, organism-based.
Details: not given
In short, it runs like this:
as §3
On to `COc1ccc2nc3cc(Cl)ccc3c(NCCCN(CCCNc3c4ccc(Cl)cc4nc4ccc(OC)cc34)C(=O)C(N)CN)c2c1` (configuration not stated), for which the Cytotoxicity result was “Toxic”.

The next experiment relates to Trypanosoma brucei. As to the kind of experiment: Percentage of activity against Trypanosoma brucei at 6.25 uM. It counts as functional.
Details: not given
In short, it runs like this:
as §4
Take `COc1ccc2nc3cc(Cl)ccc3c(NCCCN(CCCNc3c4ccc(Cl)cc4nc4ccc(OC)cc34)C(=O)CNC(=O)C(C)NC(=O)OC(C)(C)C)c2c1` (configuration not stated): the “Inhibition of parasite multiplication” value is reported as 100%.
Still for that read-out and setting: the value for `COc1ccc2nc3cc(Cl)ccc3c(NCCCN(CCCNc3c4ccc(Cl)cc4nc4ccc(OC)cc34)C(=O)C(N)CN)c2c1` (configuration not stated) was 100%.

In the next experiment the test system is Trypanosoma cruzi. As to the kind of experiment: Percentage of activity against Trypanosoma cruzi at 1.56 uM. It counts as functional.
Details: not given
In short, it runs like this:
as §3
For `COc1ccc2nc3cc(Cl)ccc3c(NCCCN(CCCNc3c4ccc(Cl)cc4nc4ccc(OC)cc34)C(=O)CNC(=O)C(C)NC(=O)OC(C)(C)C)c2c1` (configuration not stated), the Parasite load reduction is 0%.
For the molecule `COc1ccc2nc3cc(Cl)ccc3c(NCCCN(CCCNc3c4ccc(Cl)cc4nc4ccc(OC)cc34)C(=O)C(N)CN)c2c1` (configuration not stated), the Parasite load reduction was determined as 0%.

The subject of a further experiment is Plasmodium falciparum. The experiment can be described thus: In vitro sensitivity for Plasmodium falciparum FcB1R. It counts as functional, organism-based.
Details: not given
In short, it runs like this: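 Asynchronous P. falciparum cultures in human erythrocytes (0.5% parasitemia, 1% haematocrit) exposed to serially diluted drug for 24 h at 37 °C. [3H]hypoxanthine (0.5 µCi/well) then added for a further 24 h. Uptake compared with drug-free controls on the same plate. IC50 taken from the concentration–response curve, averaged over independent experiments. DMSO ≤0.1%.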
By IC50 is commonly meant the concentration that inhibits the measured activity by half. Read a high IC50 as weaker potency in that assay. As for `COc1ccc2nc3cc(Cl)ccc3c(NCCCN(CCCNc3c4ccc(Cl)cc4nc4ccc(OC)cc34)C(=O)CNC(=O)C(C)NC(=O)OC(C)(C)C)c2c1` (configuration not stated), the IC50 is 440 nM.
On the same count and under the same terms, the result for `COc1ccc2nc3cc(Cl)ccc3c(NCCCN(CCCNc3c4ccc(Cl)cc4nc4ccc(OC)cc34)C(=O)C(N)CN)c2c1` (configuration not stated) reads more than 500 nM.

A further experiment has as its system Trypanosoma cruzi. The experiment can be described thus: Percentage of activity against Trypanosoma cruzi at 12.5 uM; Toxic upon mouse primary peritoneal macrophages. It counts as functional, organism-based.
Details: not given
In short, it runs like this:
as §3
As for `COc1ccc2nc3cc(Cl)ccc3c(NCCCN(CCCNc3c4ccc(Cl)cc4nc4ccc(OC)cc34)C(=O)CNC(=O)C(C)NC(=O)OC(C)(C)C)c2c1` (configuration not stated), the Cytotoxicity result is “Toxic”.
With `COc1ccc2nc3cc(Cl)ccc3c(NCCCN(CCCNc3c4ccc(Cl)cc4nc4ccc(OC)cc34)C(=O)C(N)CN)c2c1` (configuration not stated), the Cytotoxicity entry was “Toxic”.

The next experiment relates to MRC5. As to the kind of experiment: Cytotoxicity on MRC-5 cells at 12.5 uM. In kind it is functional. Particulars: Homo sapiens. In short, it runs like this: as §2
On to `COc1ccc2nc3cc(Cl)ccc3c(NCCCN(CCCNc3c4ccc(Cl)cc4nc4ccc(OC)cc34)C(=O)CNC(=O)C(C)NC(=O)OC(C)(C)C)c2c1` (configuration not stated), for which the cytotoxicity at 12.5 µM worked out at 71%.
Still for that read-out and setting: the result for `COc1ccc2nc3cc(Cl)ccc3c(NCCCN(CCCNc3c4ccc(Cl)cc4nc4ccc(OC)cc34)C(=O)C(N)CN)c2c1` (configuration not stated) reads 0%.

The subject of the next experiment is MRC5. The experiment can be described thus: Cytotoxicity on MRC-5 cells at 25 uM. Particulars: Homo sapiens. It counts as functional. In short, it runs like this: as §2
With `COc1ccc2nc3cc(Cl)ccc3c(NCCCN(CCCNc3c4ccc(Cl)cc4nc4ccc(OC)cc34)C(=O)CNC(=O)C(C)NC(=O)OC(C)(C)C)c2c1` (configuration not stated), the cytotoxicity at 25 µM amounted to 100%.
Regarding `COc1ccc2nc3cc(Cl)ccc3c(NCCCN(CCCNc3c4ccc(Cl)cc4nc4ccc(OC)cc34)C(=O)C(N)CN)c2c1` (configuration not stated), the cytotoxicity at 25 µM worked out at 0%.

In another experiment the test system is Leishmania infantum. The experiment can be described thus: Percentage of activity against Leishmania infantum at 12.5 uM Concentration; Toxic upon mouse primary peritoneal macrophages. In kind it is functional, organism-based.
Details: not given
In short, it runs like this: as §1
As for `COc1ccc2nc3cc(Cl)ccc3c(NCCCN(CCCNc3c4ccc(Cl)cc4nc4ccc(OC)cc34)C(=O)CNC(=O)C(C)NC(=O)OC(C)(C)C)c2c1` (configuration not stated), the Cytotoxicity entry is “Toxic”.
On to `COc1ccc2nc3cc(Cl)ccc3c(NCCCN(CCCNc3c4ccc(Cl)cc4nc4ccc(OC)cc34)C(=O)C(N)CN)c2c1` (configuration not stated), for which the Cytotoxicity entry was “Toxic”.

The subject of a further experiment is MRC5. As to the kind of experiment: Cytotoxicity on MRC-5 cells at 6.25 uM. It counts as functional. The following applies: Homo sapiens. In short, it runs like this:
as §2
`COc1ccc2nc3cc(Cl)ccc3c(NCCCN(CCCNc3c4ccc(Cl)cc4nc4ccc(OC)cc34)C(=O)CNC(=O)C(C)NC(=O)OC(C)(C)C)c2c1` (configuration not stated) registered a cytotoxicity at 6.25 µM of 41%.
In turn, `COc1ccc2nc3cc(Cl)ccc3c(NCCCN(CCCNc3c4ccc(Cl)cc4nc4ccc(OC)cc34)C(=O)C(N)CN)c2c1` (configuration not stated) had a cytotoxicity at 6.25 µM of 0%.

In a further experiment the test system is Trypanosoma brucei. As to the kind of experiment: Percentage of activity against Trypanosoma brucei at 1.56 uM. In kind it is functional.
Details: not given
In short, it runs like this:
as §4
As to `COc1ccc2nc3cc(Cl)ccc3c(NCCCN(CCCNc3c4ccc(Cl)cc4nc4ccc(OC)cc34)C(=O)CNC(=O)C(C)NC(=O)OC(C)(C)C)c2c1` (configuration not stated), the “Percent inhibition of parasite multiplication” value worked out at 100%.
The same measure, in the same setting: the result for `COc1ccc2nc3cc(Cl)ccc3c(NCCCN(CCCNc3c4ccc(Cl)cc4nc4ccc(OC)cc34)C(=O)C(N)CN)c2c1` (configuration not stated) reads 99%.

The next experiment concerns Trypanosoma cruzi. The experiment can be described thus: Percentage of activity against Trypanosoma cruzi at 6.25 uM Concentration. In kind it is functional.
Details: not given
In short, it runs like this:
as §3
For `COc1ccc2nc3cc(Cl)ccc3c(NCCCN(CCCNc3c4ccc(Cl)cc4nc4ccc(OC)cc34)C(=O)CNC(=O)C(C)NC(=O)OC(C)(C)C)c2c1` (configuration not stated), the “Reduction of T. cruzi parasite load” value was 40%.

Values taken from ChEMBL document CHEMBL1133105, “Antimalarial, antitrypanosomal, and antileishmanial activities and cytotoxicity of bis(9-amino-6-chloro-2-methoxyacridines): influence of the linker” (J Med Chem, 2000).
